These results are taken from ChEMBL document CHEMBL1125838, “Conformational restriction of the phenylalanine residue in a cyclic opioid peptide analogue: effects on receptor selectivity and stereospecificity” (J Med Chem, 1991).

By IC50 is commonly meant the point on the concentration scale where inhibition reaches its midpoint. By Ki is commonly meant the equilibrium dissociation constant of an inhibitor or competing ligand from its target. Higher therefore signals a looser hold on the target.

Experiment [1] is filed under the species Mus musculus. Description: Compound was tested in vitro for inhibition of electrically evoked contractions of the mouse vas deferens. Format: functional. Summed up:
(§1)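 Electrically stimulated guinea pig ileum or mouse vas deferens preparations; inhibition of evoked contractions measured. Each preparation also gave a log dose-response curve for the [Leu5]enkephalin standard, and test IC50 values were normalized against it. Naloxone Ki came from the ratio of IC50 values with and without a fixed naloxone concentration.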

For experiment [2], the species on record is Mus musculus. The experiment can be described thus: Relative potency towards mouse vas deferens relative to [Leu5]-enkephalin. Format: functional. The method, boiled down:
(§2)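 The [Leu5]enkephalin standard's log dose-response curve was run on each individual ileum or vas deferens preparation. Test IC50 values for inhibition of electrically evoked contractions were normalized to it, giving potency relative to [Leu5]enkephalin.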

Experiment [3] deals with Delta-type opioid receptor (Rattus norvegicus, UniProt P33533). The experiment can be described thus: Displacement of [3H]DSLET from rat brain membrane opioid receptor delta. The method, boiled down:
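Rat brain membranes incubated with 0.78 nM [3H]DSLET at 0 °C for 2 h. IC50 taken from log dose-displacement curves.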
For orientation: Loss of bound radioactivity is the signal in a displacement assay; it reports binding, not function.

The species entered for experiment [4] is Cavia porcellus. Description: Relative potency towards guinea pig ileum relative to [Leu5]-enkephalin. It counts as functional. The method, boiled down:
as §2

For experiment [5], the species on record is Cavia porcellus. The experiment can be described thus: Compound was tested in vitro for inhibition of electrically evoked contractions of the guinea pig ileum. Format: functional. Summed up:
as §1

Experiment [6] has as its target Mu-type opioid receptor (Rattus norvegicus, UniProt P33535). Description: Displacement of [3H]DAGO from rat brain membrane opioid receptor mu.

Chain of Mu-type opioid receptor (P33535 whole entry): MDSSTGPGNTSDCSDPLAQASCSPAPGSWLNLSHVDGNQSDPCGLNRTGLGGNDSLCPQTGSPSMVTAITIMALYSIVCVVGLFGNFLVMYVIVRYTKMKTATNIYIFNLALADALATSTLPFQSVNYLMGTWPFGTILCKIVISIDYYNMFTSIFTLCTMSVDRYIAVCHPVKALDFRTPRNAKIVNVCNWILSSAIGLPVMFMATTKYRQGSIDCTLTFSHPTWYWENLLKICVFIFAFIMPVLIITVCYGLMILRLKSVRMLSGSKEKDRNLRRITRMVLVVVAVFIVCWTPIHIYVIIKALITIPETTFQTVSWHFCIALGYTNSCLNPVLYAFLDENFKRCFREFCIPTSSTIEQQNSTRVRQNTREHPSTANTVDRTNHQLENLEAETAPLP
Chain of Delta-type opioid receptor (P33533 whole entry): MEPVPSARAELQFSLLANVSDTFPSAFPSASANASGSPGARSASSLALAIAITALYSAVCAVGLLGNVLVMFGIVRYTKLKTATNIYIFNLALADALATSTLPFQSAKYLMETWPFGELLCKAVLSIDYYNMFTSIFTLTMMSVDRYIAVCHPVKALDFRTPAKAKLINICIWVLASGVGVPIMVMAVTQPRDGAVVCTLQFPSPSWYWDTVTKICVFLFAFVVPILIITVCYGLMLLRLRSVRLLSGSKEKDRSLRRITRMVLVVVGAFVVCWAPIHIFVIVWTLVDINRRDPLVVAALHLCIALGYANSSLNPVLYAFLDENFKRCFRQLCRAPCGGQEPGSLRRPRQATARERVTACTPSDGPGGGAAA

As for `CN1C(=O)[C@H](NC(=O)[C@@H](N)Cc2ccc(O)cc2)CCCNC(=O)CC[C@@H](C(N)=O)NC(=O)[C@@H]1Cc1ccccc1`, the IC50 in experiment [1] was 2070 nM; in experiment [5], 707 nM. For the same compound, the results for the Relative potency in experiment [2] and in experiment [4] were 0.00551 and 0.348, respectively. Further, the Ki in experiment [3] is 12800 nM; in experiment [6], 1000 nM.

On to `NC(=O)[C@@H]1CCC(=O)NCCC[C@@H](NC(=O)[C@@H](N)Cc2ccc(O)cc2)C(=O)N[C@H](CCc2ccccc2)C(=O)N1`, for which the IC50 is 4160 nM in experiment [1] and 728 nM in experiment [5]. In addition, the values for the Relative potency in experiment [2] and in experiment [4] were 0.00274 and 0.338, respectively. In addition, the values for the Ki in experiment [3] and in experiment [6] were 2600 nM and 258 nM, respectively.

Consider `NC(=O)[C@@H]1CCC(=O)NCCC[C@@H](NC(=O)[C@@H](N)Cc2ccc(O)cc2)C(=O)N[C@H](Cc2ccccc2)C(=O)N1`, for which the Relative potency was 3.86 µM in experiment [1], 0.00295 in experiment [2] and 0.28 in experiment [4]. This compound returned a Ki in experiment [3] of 14000 nM.

As to `NC(=O)[C@@H]1CCC(=O)NCCC[C@@H](NC(=O)[C@@H](N)Cc2ccc(O)cc2)C(=O)NC2(Cc3ccccc3C2)C(=O)N1` [listing 1 of 2 here], the values for the IC50 in experiment [1] and in experiment [5] were 36.5 nM and 7.21 nM, respectively. The values for the Ki in experiment [3] and in experiment [6] were 209 nM and 4.21 nM, respectively.

Take `NC(=O)[C@@H]1CCC(=O)NCCC[C@@H](NC(=O)[C@@H](N)Cc2ccc(O)cc2)C(=O)NC2(Cc3ccccc3C2)C(=O)N1` [listing 2 of 2 here]: the figures for the Relative potency in experiment [2] and in experiment [4] were 0.312 and 34.1, respectively.

Turning to `NC(=O)[C@@H]1CCC(=O)NCCC[C@@H](NC(=O)[C@@H](N)Cc2ccc(O)cc2)C(=O)N[C@@H](Cc2ccccc2)C(=O)N1`, the IC50 in experiment [1] was 1.11 nM; in experiment [5] it was 1.17 nM. Further, the Relative potency is reported as 10.3 in experiment [2] and 210 in experiment [4]. Also, the Ki in experiment [3] came to 3.21 nM; in experiment [6] it was 0.981 nM.

In the case of `NC(=O)[C@@H]1CCC(=O)NCCC[C@@H](NC(=O)[C@@H](N)Cc2ccc(O)cc2)C(=O)N2Cc3ccccc3C[C@H]2C(=O)N1`, the IC50 worked out at 7310 nM in experiment [1] and 3060 nM in experiment [5]. The Relative potency in experiment [2] stood at 0.00156; in experiment [4] it was 0.0803. Besides, the Ki in experiment [3] was determined as 50100 nM; in experiment [6], 2410 nM.

As for `NC(=O)[C@@H]1CCC(=O)NCCC[C@@H](NC(=O)[C@@H](N)Cc2ccc(O)cc2)C(=O)N[C@@H](Cc2ccc3ccccc3c2)C(=O)N1`, the IC50 worked out at 10.9 nM in experiment [1] and 4.07 nM in experiment [5]. Also, the Relative potency in experiment [2] was found to be 1.05; in experiment [4] it was 60.5. Moreover, the results for the Ki in experiment [3] and in experiment [6] were 50.7 nM and 2.56 nM, respectively.

As for `NC(=O)[C@@H]1CCC(=O)NCCC[C@@H](NC(=O)[C@@H](N)Cc2ccc(O)cc2)C(=O)N[C@@H](CCc2ccccc2)C(=O)N1`, the IC50 in experiment [1] was 34.3 nM; in experiment [5], 5.82 nM. The Relative potency in experiment [2] stood at 0.332; in experiment [4], 42.3. In experiment [3], the affinity corresponds to a Ki of 15.4 nM.

Turning to `Cc1ccccc1C[C@@H]1NC(=O)[C@H](NC(=O)[C@@H](N)Cc2ccc(O)cc2)CCCNC(=O)CC[C@@H](C(N)=O)NC1=O`, the IC50 is 1.11 nM in experiment [1] and 0.543 nM in experiment [5]. In addition, the Relative potency in experiment [2] is given as 10.3; in experiment [4] it was 453. Further, the Ki in experiment [3] is 9.22 nM; in experiment [6], 1.92 nM.

Regarding `C[C@]1(Cc2ccccc2)NC(=O)[C@H](NC(=O)[C@@H](N)Cc2ccc(O)cc2)CCCNC(=O)CC[C@@H](C(N)=O)NC1=O`, the figures for the concentration for half-maximal inhibition (IC50) in experiment [1] and in experiment [5] were 5.51 nM and 3.31 nM, respectively. Besides, the Relative potency is recorded as 2.07 in experiment [2] and 74.3 in experiment [4]. Moreover, the inhibition constant (Ki) stood at 54.6 nM in experiment [3] and 7.17 nM in experiment [6].

`NC(=O)[C@@H]1CCC(=O)NCCC[C@@H](NC(=O)[C@@H](N)Cc2ccc(O)cc2)C(=O)N[C@]2(CCc3ccccc3C2)C(=O)N1` (single isomer, unassigned): the IC50 stood at 254 nM in experiment [1] and 31.6 nM in experiment [5]. For the same compound, the results for the Relative potency in experiment [2] and in experiment [4] were 0.0449 and 7.78, respectively. Besides, the results for the Ki in experiment [3] and in experiment [6] were 1570 nM and 8.26 nM, respectively.

`NC(=O)[C@@H]1CCC(=O)NCCC[C@@H](NC(=O)[C@@H](N)Cc2ccc(O)cc2)C(=O)N[C@@]2(CCc3ccccc3C2)C(=O)N1` (single isomer, unassigned): the IC50 in experiment [1] worked out at 3070 nM; in experiment [5], 285 nM. For the same compound, the Relative potency in experiment [2] is listed as 0.00371; in experiment [4], 0.863. Also, the Ki in experiment [3] came out at 3510 nM; in experiment [6], 26.3 nM.
